Assay results taken from ChEMBL document CHEMBL3763111, “Identification of a diverse indole-2-carboxamides as a potent antileishmanial chemotypes” (Eur J Med Chem, 2016).

What was measured:
[1] = (§1) Selectivity index, ratio of CC50 for African green monkey Vero cells to IC50 for Leishmania donovani MHOM/IN/80/Dd8 amastigotes infected in mouse J774A.1 cells; type: functional
How it was run: (§2)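 Ratio of Vero-cell MTT CC50 to IC50 against intracellular amastigotes, both measured in this work.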

[2] = Cytotoxicity against mouse J774A.1 cells after 72 hrs by MTT assay; type: cell-based, J774.A1
How it was run: (§3)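 Vero or J-774A.1 cells (1 x 10^5 cells/mL) exposed to 7 concentrations starting from 400 µM for 72 h. MTT (5 mg/mL stock) then added for 2 h at 37°C. Formazan dissolved in DMSO; absorbance read at 544 nm. CC50 estimated per Huber & Koella; mean ± SD of two independent assays in duplicate.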

Leishmania donovani [3] = experiment: Potency index, ratio of IC50 for miltefosine to IC50 for test compound against Leishmania donovani MHOM/IN/80/Dd8 amastigotes infected in mouse J774A.1 cells; type: functional
[4] = Cytotoxicity against African green monkey Vero cells after 72 hrs by MTT assay; type: cell-based; details: chlorocebus sabaeus; how it was run: as §3
Leishmania donovani [5] = experiment: Antileishmanial activity against Leishmania donovani MHOM/IN/80/Dd8 amastigotes infected in mouse J774A.1 cells incubated for 72 hrs by luminometric analysis; type: functional, organism-based; details: MHOM/IN/80/Dd8, J774.A1, 72 h
How it was run: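 Macrophages seeded at 4 x 10^4/mL in RPMI-1640 with 10% FCS for 24 h, then infected with stationary-phase promastigotes (4 x 10^5/mL) for 24 h. Free parasites washed off. Compounds added as 7-point two-fold dilutions from 40 µM; 72 h at 37°C. Read-out was Steady Glo luminescence. IC50 from four-parameter Hill fit; two independent assays in duplicate.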

Leishmania donovani [6] = experiment: Antileishmanial activity against amastigote stage of Leishmania donovani MHOM/IN/80/Dd8 infected in golden hamster at 30 mg/kg, po administered for 5 days measured on day 7 of last dose by Geimsa staining method; type: functional; details: MHOM/IN/80/Dd8, po
How it was run: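 Golden hamsters (inbred, either sex, 40–45 g) were infected intracardially with 1x 10^7 L. donovani amastigotes. Spleen biopsy at day 15; animals with +1 infection (5–10 amastigotes/100 spleen cell nuclei) were used, 5–6 per group. Dosing started 2 days after biopsy and ran 5 consecutive days. Day-7 post-treatment splenic amastigotes were counted by Giemsa stain; percent inhibition was computed against initial and untreated-control counts.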

Syrian golden hamster = experiment: Toxicity in golden hamster infected with amastigote stage of Leishmania donovani MHOM/IN/80/Dd8 assessed as abnormality in behaviour at 50 mg/kg/day, ip administered for 5 days; type: organism-based, Mesocricetus auratus; details: in vivo, 120 h
Leishmania donovani [7] = experiment: Antileishmanial activity against amastigote stage of Leishmania donovani MHOM/IN/80/Dd8 infected in golden hamster at 50 mg/kg/day, ip administered for 5 days measured on day 7 of last dose by Geimsa staining method; type: functional; details: MHOM/IN/80/Dd8, ip
How it was run: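 Inbred golden hamsters (40–45 g) infected intracardially with 1x10^7 amastigotes; only animals with +1 infection at 15-day spleen biopsy used. Five to six per group. Aqueous compound given ip at 50 mg/kg/day for 5 days, starting 2 days after biopsy. Splenic biopsy on day 7 after last dose, Giemsa-stained. Percent inhibition by formula relative to initial and untreated-control counts; pooled from at least two experiments.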

Vero = experiment: as §1; type: functional; how it was run: as §2
Leishmania donovani [8] = experiment: Antileishmanial activity against amastigote stage of Leishmania donovani MHOM/IN/80/Dd8 infected in golden hamster at 40 mg/kg, ip administered for 5 days measured on day 7 of last dose by Geimsa staining method; type: functional, organism-based
[9] = Mean residence time in Sprague-Dawley rat at 5 mg/kg, iv by RP-HPLC analysis; type: ADME, organism-based; details: in vivo
How it was run: (§4)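 Male Sprague-Dawley rats (250 ± 25 g), conscious, given a single 5 mg/kg dose into the femoral vein. The dose was a 10 mg/ml solution in DMSO/ethanol/tween 80/propylene glycol (10:20:2:48) with normal saline. Blood taken 0.083–48 h; serum read by isocratic RP-HPLC (C18, ammonium acetate 0.01M:acetonitrile 35:65), LLOQ 25 ng/ml. n=3; noncompartmental analysis.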

[10] = Cmax in Sprague-Dawley rat at 50 mg/kg administered as single dose via oral gavage after 0.5 to 48 hrs by RP-HPLC analysis; type: ADME, organism-based; set-up: dose 50 mg/kg, route oral; details: in vivo
How it was run: (§5)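 Single 50 mg/kg oral gavage dose to conscious male Sprague-Dawley rats (250 ± 25 g) after a 12–16 h overnight fast. Blood drawn at 0.5–48 h; serum separated and held at -80°C. Quantified by isocratic RP-HPLC (C18; 0.01M ammonium acetate/acetonitrile 35:65), LLOQ 25 ng/ml. Three rats; parameters derived noncompartmentally from mean serum concentrations.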

Rattus norvegicus = experiment: Volume of distribution at steady state in Sprague-Dawley rat at 50 mg/kg administered as single dose via oral gavage after 0.5 to 48 hrs by RP-HPLC analysis; type: ADME, organism-based; details: in vivo; how it was run: as §5
[11] = Tmax in Sprague-Dawley rat at 5 mg/kg, iv by RP-HPLC analysis; type: ADME, organism-based; details: in vivo; how it was run: as §4
[12] = Volume of distribution at steady state in Sprague-Dawley rat at 5 mg/kg, iv after 0.083 to 48 hrs by RP-HPLC analysis; type: ADME, organism-based; details: in vivo, read-out: Vdss; how it was run: as §4
Leishmania donovani [13] = experiment: Antileishmanial activity against promastigote stage of Leishmania donovani MHOM/IN/80/Dd8 assessed as apoptotic cells at IC50 after 24 hrs by annexin V-FITC/propidium iodide double staining-based flow cytometric analysis; type: functional
Leishmania donovani [14] = experiment: Antileishmanial activity against promastigote stage of Leishmania donovani MHOM/IN/80/Dd8 assessed as apoptotic cells at IC50 after 48 hrs by annexin V-FITC/propidium iodide double staining-based flow cytometric analysis; type: functional
[15] = Clearance in Sprague-Dawley rat at 50 mg/kg administered as single dose via oral gavage after 0.5 to 48 hrs by RP-HPLC analysis; type: ADME, organism-based; details: in vivo; how it was run: as §5
Leishmania donovani [16] = experiment: Antileishmanial activity against promastigote stage of Leishmania donovani MHOM/IN/80/Dd8 assessed as apoptotic cells at IC50 after 72 hrs by annexin V-FITC/propidium iodide double staining-based flow cytometric analysis; type: functional
[17] = Cmax in Sprague-Dawley rat at 5 mg/kg, iv after 0.083 to 48 hrs by RP-HPLC analysis; type: ADME, organism-based; set-up: dose 5 mg/kg, route intravenous; details: in vivo; how it was run: as §4
Leishmania donovani [18] = experiment: Antileishmanial activity against promastigote stage of Leishmania donovani MHOM/IN/80/Dd8 assessed as apoptotic cells at IC50 after 12 hrs by annexin V-FITC/propidium iodide double staining-based flow cytometric analysis; type: functional
[19] = AUC(last) in Sprague-Dawley rat at 5 mg/kg, iv after 0.083 to 48 hrs by RP-HPLC analysis; type: ADME, organism-based; set-up: dose 5 mg/kg, route intravenous, time 0 - last; details: in vivo; how it was run: as §4
[20] = Tmax in Sprague-Dawley rat at 50 mg/kg administered as single dose via oral gavage by RP-HPLC analysis; type: ADME, organism-based; details: in vivo; how it was run: as §5
[21] = Mean residence time in Sprague-Dawley rat at 50 mg/kg administered as single dose via oral gavage by RP-HPLC analysis; type: ADME, organism-based; details: in vivo; how it was run: as §5
[22] = AUC(last) in Sprague-Dawley rat at 50 mg/kg administered as single dose via oral gavage after 0.5 to 48 hrs by RP-HPLC analysis; type: ADME, organism-based; set-up: dose 50 mg/kg, time 0 - last, route oral; details: in vivo; how it was run: as §5
[23] = Clearance in Sprague-Dawley rat at 5 mg/kg, iv after 0.083 to 48 hrs by RP-HPLC analysis; type: ADME, organism-based; details: in vivo; how it was run: as §4
[24] = Oral availability in Sprague-Dawley rat at 50 mg/kg via gavage after 0.5 to 48 hrs by RP-HPLC analysis; type: ADME, organism-based; details: in vivo; how it was run: as §5

Row | Molecule | IC50 (Leishmania donovani [5]) [µM] | Ratio CC50/IC50 [1] | CC50 at 72 h [2] [µM] | CC50 at 72 h [4] [µM] | other results
1 | CC(C)(C)NC(=O)C(c1ccc(Cl)cc1)N(CC(=O)NCCCN1CCOCC1)C(=O)c1cc2ccccc2[nH]1 (stereo not given) | 2.1 | 101 | 198 | 212 | Ratio IC50 (Leishmania donovani [3]): 4
2 | CC(C)(C)NC(=O)C(c1ccc(Cl)cc1)N(CC(=O)NCc1ccncc1)C(=O)c1cc2ccccc2[nH]1 (stereo not given) | 6.4 | >62 | 129 | > 400 | 
3 | CC(C)(C)NC(=O)C(c1ccc(Cl)cc1)N(CC(=O)NCCO)C(=O)c1cc2ccccc2[nH]1 (stereo not given) | > 40 | <5 | 239 | 226 | 
4 | CCCCCCCCCCCCCCCCOP(=O)([O-])OCC[N+](C)(C)C [MILTEFOSINE] | 8.4 | 6 | 14.3 |  | inhibition in vivo at 30 mg/kg (Leishmania donovani [6]): 98.1%; Activity (Syrian golden hamster): Non-toxic
5 | COc1ccc(C(C(=O)NC(C)(C)C)N(CC(=O)NCc2ccncc2)C(=O)c2cc3ccccc3[nH]2)cc1 (stereo not given) | 1.4 | 78 | 47.9 | 109 | 
6 | COc1ccc(CNC(=O)CN(C(=O)c2ccc[nH]2)C(C(=O)NC(C)(C)C)c2cc(OC)c(OC)c(OC)c2)cc1 (stereo not given) | 14.5 | 5 | 62.4 | 73 | 
7 | COc1ccc(CNC(=O)CN(C(=O)c2cc3ccccc3[nH]2)C(C(=O)NC(C)(C)CC(C)(C)C)c2ccc(Cl)cc2)cc1 (stereo not given) | 3.1 | >129 | 51.2 | > 400 | 
8 | COc1ccc(CNC(=O)CN(C(=O)c2cc3ccccc3[nH]2)C(C(=O)NC(C)(C)C)c2cc(OC)c(OC)c(OC)c2)cc1 (stereo not given) | 9.2 | 7 | 53.6 | 70.3 | 
9 | Sodium stibo-gluconate |  |  |  |  | Ratio CC50/IC50 (Vero): > 7; inhibition (Leishmania donovani [8]): 86.9%
10 | CC(C)(C)NC(=O)C(c1ccc(Cl)cc1)N(CC(=O)NCc1ccc(Cl)c(Cl)c1)C(=O)c1cc2ccccc2[nH]1 (stereo not given) | 7.5 | 7 | 19.2 | 52.2 | 
11 | COc1ccc(CNC(=O)CN(C(=O)c2cc3ccccc3[nH]2)C(C(=O)NC(C)(C)C)c2ccc(Br)cc2)cc1 (stereo not given) | 1.5 | >266 | 135 | > 400 | 

The next lines start with results.

Row | IC50 (Leishmania donovani [5]) [µM] | Molecule | Ratio CC50/IC50 [1] | CC50 at 72 h [2] [µM] | CC50 at 72 h [4] [µM] | other results
12 | > 40 | COc1cc(C(C(=O)NC(C)(C)C)N(CC(=O)NCc2ccccc2)C(=O)c2cc3ccccc3[nH]2)cc(OC)c1OC (stereo not given) | <4 | 66.8 | 176 | 
13 | 10.9 | CC(C)(C)NC(=O)C(c1ccc(Cl)cc1)N(CC(=O)NCc1ccc(Cl)cc1)C(=O)c1cc2ccccc2[nH]1 (stereo not given) | >36 | 143 | > 400 | 
14 | 6.3 | COc1cc(C(C(=O)NC(C)(C)C)N(CC(=O)NCc2ccc(Cl)c(Cl)c2)C(=O)c2cc3ccccc3[nH]2)cc(OC)c1OC (stereo not given) | 11 | 61.4 | 72.9 | 
15 | 1.9 | COc1cccc(CNC(=O)CN(C(=O)c2cc3ccccc3[nH]2)C(C(=O)NC(C)(C)C)c2ccc(Cl)cc2)c1 (stereo not given) | >210 | 42.5 | > 400 | 
16 | 0.6 | COc1ccc(CNC(=O)CN(C(=O)c2cc3ccccc3[nH]2)C(C(=O)NC(C)(C)C)c2ccc(OC)cc2)cc1 (stereo not given) | >666 | 145 | > 400 | Ratio IC50 (Leishmania donovani [3]): 14; Activity (Syrian golden hamster): Non-toxic; inhibition in vivo at 50 mg/kg/day (Leishmania donovani [7]): 63.4%
17 | 8.8 | CC(C)(C)NC(=O)C(c1ccc(Cl)cc1)N(CC(=O)NCc1ccccc1)C(=O)c1cc2ccccc2[nH]1 (stereo not given) | 28 | 152 | 248 | 
18 | 7.5 | COc1ccc(C(C(=O)NC(C)(C)C)N(CC(=O)NCc2ccc(Cl)cc2)C(=O)c2cc3ccccc3[nH]2)cc1 (stereo not given) | 53 | 123 | 400 | 
19 | 1.2 | COc1ccc(CNC(=O)CN(C(=O)c2cc3ccccc3[nH]2)C(C(=O)NC(C)(C)C)c2ccc(Cl)cc2)cc1 (stereo not given) | 121 | 140 | 146 | MRT [9]: 7.4 h; Cmax [10]: 1590 ng/mL; Vdss (Rattus norvegicus): 12.8 L/kg; Tmax [11]: 4.98 min; Ratio IC50 (Leishmania donovani [3]): 7; Vd [12]: 4.4 L/kg; Activity (Leishmania donovani [13]): 56.17%; Activity (Leishmania donovani [14]): 73.3%; CL/F [15]: 25 mL/min/kg; Activity (Leishmania donovani [16]): 79.07%; Cmax [17]: 1390 ng/mL; Activity (Leishmania donovani [18]): 49.1%; AUC(0-t) [19]: 7790 ng·h/mL; Tmax [20]: 1 h; MRT [21]: 8.5 h; AUC(0-t) [22]: 27200 ng·h/mL; clearance [23]: 10 mL/min/kg; bioavailability [24]: 34.9%; Activity (Syrian golden hamster): Non-toxic; inhibition in vivo at 50 mg/kg/day (Leishmania donovani [7]): 70%
20 | 1 | CC(C)(C)NC(=O)C(c1ccc(Br)cc1)N(CC(=O)NCCCN1CCOCC1)C(=O)c1cc2ccccc2[nH]1 (stereo not given) | >400 | 147 | > 400 | Activity (Syrian golden hamster): Non-toxic; inhibition in vivo at 50 mg/kg/day (Leishmania donovani [7]): 63.5%
